For data set [1], the target named is Polyamine deacetylase HDAC10 (Homo sapiens, UniProt Q969S8). The data set is described as follows: Inhibition of recombinant full length N-terminal FLAG-tagged human HDAC10 expressed in baculovirus infected sf9 cells using Ac-peptide-AMC as substrate preincubated for 15 mins followed by substrate addition and measured after 1 hr by fluorescence assay.
Data set [2] concerns the target Serine/threonine-protein kinase mTOR (Homo sapiens, UniProt P42345). The data set is described as follows: Inhibition of recombinant N-terminal FLAG-tagged human mTOR (1362 to end residues) using ULight-4E-BP1 (Thr37/46) peptide as substrate after 1 hr by fluorescence assay. The essentials:
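mTOR enzyme, ATP, compound and ULight-4E-BP1 (Thr37/46) peptide in kinase buffer were incubated 1 h at room temperature. EDTA quench plus Eu-anti-phospho-4E-BP1 antibody was added and equilibrated 1 h. TR-FRET was read at excitation 320 or 340 nm and emission 665 nm. Curves were fitted, and values are means of at least two experiments.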

The target of data set [3] is Histone deacetylase 7 (Homo sapiens, UniProt Q8WUI4). The data set is described as follows: Inhibition of recombinant full length N-terminal GST-tagged human HDAC7 expressed in baculovirus expression system using Ac-peptide-AMC as substrate preincubated for 15 mins followed by substrate addition and measured after 1 hr by fluorescence assay.
For data set [4], the system named is OCI-AML2. The data set is described as follows: Antiproliferative activity against human OCI-AML2 cells after 72 hrs by MTT assay. The format is functional, cell-based. Particulars: OCI-AML2, 72 h. In general terms: Tetrazolium dyes change colour on reduction, which living cells bring about.
For data set [5], the target named is PI3-kinase p110-alpha/p85-alpha (Homo sapiens) (UniProt P27986+P42336). The data set is described as follows: Inhibition of recombinant human full length N-terminal His-tagged/untagged p110alpha/p85alpha expressed in baculovirus expression system at 1000 nM using PIP2 as substrate after 1 hr by Kinase-Glo reagent-based assay relative to control. In outline: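 PI3Kα (p110α/p85α) incubated with PIP2 substrate and ATP in kinase buffer for 1 h at room temperature. Kinase-Glo reagent was then added for 15 min before luminescence read-out. Inhibition rate at 100 or 1000 nM is the mean of at least two experiments.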
Background: Kinase-Glo measures the ATP left after a reaction by luminescence.

The test system of data set [6] is MV4-11. The data set is described as follows: Cell cycle arrest in human MV4-11 cells assessed as accumulation at G2/M phase at 5 nM after 24 hrs by propidium iodide/RNase staining-based FACS analysis (reference value: 18.79%). The format is functional. (A flow cytometer gives signals particle by particle.)
Data set [7] deals with MV4-11. The data set is described as follows: Cell cycle arrest in human MV4-11 cells assessed as accumulation at G2/M phase at 10 nM after 24 hrs by propidium iodide/RNase staining-based FACS analysis (reference value: 18.79%). It is filed as functional.
Data set [8] concerns MM1.S. The data set is described as follows: Cell cycle arrest in human MM1S cells assessed as accumulation at G0/G1 phase at 5 nM after 24 hrs by propidium iodide/RNase staining-based FACS analysis (reference value: 49.22%). The format is functional.
The test system of data set [9] is MV4-11. The data set is described as follows: Induction of apoptosis in human MV4-11 cells assessed as early apoptotic cells at 10 nM after 48 hrs by Annexin V-FITC/propidium iodide staining-based flow cytometric analysis (reference value: 10.7%). The format is functional.
In data set [10] the test system is MV4-11. The data set is described as follows: Induction of apoptosis in human MV4-11 cells assessed as viable cells at 10 nM after 48 hrs by Annexin V-FITC/propidium iodide staining-based flow cytometric analysis (reference value: 84.1%). The format is functional. The note with it: MV4-11, 48 h, read-out: Activity.
The subject of data set [11] is MV4-11. The data set is described as follows: Induction of apoptosis in human MV4-11 cells assessed as viable cells at 80 nM after 48 hrs by Annexin V-FITC/propidium iodide staining-based flow cytometric analysis (reference value: 84.1%). The note with it: MV4-11, 48 h, read-out: Activity. It is filed as functional.
The subject of data set [12] is MV4-11. The data set is described as follows: Induction of apoptosis in human MV4-11 cells assessed as viable cells at 160 nM after 48 hrs by Annexin V-FITC/propidium iodide staining-based flow cytometric analysis (reference value: 84.1%). It is filed as functional. Particulars: MV4-11, 48 h, read-out: Activity.
Data set [13] deals with MV4-11. The data set is described as follows: Induction of apoptosis in human MV4-11 cells assessed as late apoptotic cells at 320 nM after 48 hrs by Annexin V-FITC/propidium iodide staining-based flow cytometric analysis (reference value: 5.03%). The format is functional.
Data set [14] has as its system MM1.S. The data set is described as follows: Induction of apoptosis in human MM1S cells assessed as viable cells at 10 nM after 48 hrs by Annexin V-FITC/propidium iodide staining-based flow cytometric analysis (reference value: 98.9%). It is filed as functional. The note with it: read-out: Activity.
Data set [15] concerns MM1.S. The data set is described as follows: Induction of apoptosis in human MM1S cells assessed as necrotic cells at 20 nM after 48 hrs by Annexin V-FITC/propidium iodide staining-based flow cytometric analysis (reference value: 0.32%). The format is functional.
Data set [16] concerns MM1.S. The data set is described as follows: Induction of apoptosis in human MM1S cells assessed as viable cells at 20 nM after 48 hrs by Annexin V-FITC/propidium iodide staining-based flow cytometric analysis (reference value: 98.9%). It is filed as functional. Particulars: read-out: Activity.
The test system of data set [17] is MM1.S. The data set is described as follows: Induction of apoptosis in human MM1S cells assessed as late apoptotic cells at 40 nM after 48 hrs by Annexin V-FITC/propidium iodide staining-based flow cytometric analysis (reference value: 0.42%). The format is functional.
In data set [18] the test system is MM1.S. The data set is described as follows: Induction of apoptosis in human MM1S cells assessed as necrotic cells at 40 nM after 48 hrs by Annexin V-FITC/propidium iodide staining-based flow cytometric analysis (reference value: 0.32%). The format is functional.
Data set [19] concerns MM1.S. The data set is described as follows: Induction of apoptosis in human MM1S cells assessed as late apoptotic cells at 80 nM after 48 hrs by Annexin V-FITC/propidium iodide staining-based flow cytometric analysis (reference value: 0.42%). It is filed as functional.
The subject of data set [20] is MM1.S. The data set is described as follows: Induction of apoptosis in human MM1S cells assessed as early apoptotic cells at 320 nM after 48 hrs by Annexin V-FITC/propidium iodide staining-based flow cytometric analysis (reference value: 0.38%). The format is functional.
The subject of data set [21] is MM1.S. The data set is described as follows: Induction of apoptosis in human MM1S cells assessed as viable cells at 320 nM after 48 hrs by Annexin V-FITC/propidium iodide staining-based flow cytometric analysis (reference value: 98.9%). The note with it: read-out: Activity. The format is functional.
Data set [22] has as its system MM1.S. The data set is described as follows: Antitumor activity against human MM1S cells xenografted in NOD/SCID mouse assessed as tumor growth inhibition at 10 mg/kg, iv administered every 2 days for 5 days and measured every 2 days post last dose by caliper method relative to control. The format is functional. Particulars: read-out: TGI. The essentials: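 MM1S xenografts were made with 10^7 cells in 100 μL serum-free RPMI 1640, injected s.c. into the right flank of female NOD/SCID mice aged 5-6 weeks. Mice were randomized at 100-200 mm3, 6 per group. Dosing was i.v. every 2 days in saline with 2.5% DMSO and 10% cyclodextrin at pH 9. Tumours were measured by caliper every 2 days (volume = length × width² × 0.5) and weighed at the end.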

A short description of data set [23]: Toxicity against NOD/SCID mouse xenografted with human MM1S cells assessed as effect on body weight at 20 mg/kg, iv administered every 2 days for 5 days. The format is organism-based. Particulars: in vivo. The essentials:
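Female NOD/SCID mice, 5-6 weeks old, received 10^7 MM1S cells in 100 μL serum-free RPMI 1640 s.c. into the right flank. At 100-200 mm3 tumours they were randomised, 6 mice per group. Tumours were measured by caliper every 2 days. At the end, tumours were excised and weighed. Survivors are reported per group.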

Polyamine deacetylase HDAC10, sequence (Q969S8 whole entry): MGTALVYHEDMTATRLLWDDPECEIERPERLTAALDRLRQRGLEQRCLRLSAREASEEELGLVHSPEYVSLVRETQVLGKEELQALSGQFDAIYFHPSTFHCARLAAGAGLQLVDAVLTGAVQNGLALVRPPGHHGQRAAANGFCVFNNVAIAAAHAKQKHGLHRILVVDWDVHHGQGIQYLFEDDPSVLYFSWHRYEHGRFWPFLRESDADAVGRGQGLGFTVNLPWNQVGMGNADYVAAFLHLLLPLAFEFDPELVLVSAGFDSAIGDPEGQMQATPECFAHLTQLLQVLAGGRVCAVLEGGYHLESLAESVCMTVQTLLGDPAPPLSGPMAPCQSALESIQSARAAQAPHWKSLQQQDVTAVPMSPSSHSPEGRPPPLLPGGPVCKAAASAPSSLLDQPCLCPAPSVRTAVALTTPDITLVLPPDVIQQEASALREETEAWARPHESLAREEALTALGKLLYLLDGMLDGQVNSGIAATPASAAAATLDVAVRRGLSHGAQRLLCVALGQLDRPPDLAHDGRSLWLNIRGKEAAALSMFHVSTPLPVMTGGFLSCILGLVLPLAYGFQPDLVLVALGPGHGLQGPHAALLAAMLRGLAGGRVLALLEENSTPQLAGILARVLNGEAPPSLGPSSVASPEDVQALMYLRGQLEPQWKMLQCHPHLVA
Histone deacetylase 7, sequence (Q8WUI4 whole entry): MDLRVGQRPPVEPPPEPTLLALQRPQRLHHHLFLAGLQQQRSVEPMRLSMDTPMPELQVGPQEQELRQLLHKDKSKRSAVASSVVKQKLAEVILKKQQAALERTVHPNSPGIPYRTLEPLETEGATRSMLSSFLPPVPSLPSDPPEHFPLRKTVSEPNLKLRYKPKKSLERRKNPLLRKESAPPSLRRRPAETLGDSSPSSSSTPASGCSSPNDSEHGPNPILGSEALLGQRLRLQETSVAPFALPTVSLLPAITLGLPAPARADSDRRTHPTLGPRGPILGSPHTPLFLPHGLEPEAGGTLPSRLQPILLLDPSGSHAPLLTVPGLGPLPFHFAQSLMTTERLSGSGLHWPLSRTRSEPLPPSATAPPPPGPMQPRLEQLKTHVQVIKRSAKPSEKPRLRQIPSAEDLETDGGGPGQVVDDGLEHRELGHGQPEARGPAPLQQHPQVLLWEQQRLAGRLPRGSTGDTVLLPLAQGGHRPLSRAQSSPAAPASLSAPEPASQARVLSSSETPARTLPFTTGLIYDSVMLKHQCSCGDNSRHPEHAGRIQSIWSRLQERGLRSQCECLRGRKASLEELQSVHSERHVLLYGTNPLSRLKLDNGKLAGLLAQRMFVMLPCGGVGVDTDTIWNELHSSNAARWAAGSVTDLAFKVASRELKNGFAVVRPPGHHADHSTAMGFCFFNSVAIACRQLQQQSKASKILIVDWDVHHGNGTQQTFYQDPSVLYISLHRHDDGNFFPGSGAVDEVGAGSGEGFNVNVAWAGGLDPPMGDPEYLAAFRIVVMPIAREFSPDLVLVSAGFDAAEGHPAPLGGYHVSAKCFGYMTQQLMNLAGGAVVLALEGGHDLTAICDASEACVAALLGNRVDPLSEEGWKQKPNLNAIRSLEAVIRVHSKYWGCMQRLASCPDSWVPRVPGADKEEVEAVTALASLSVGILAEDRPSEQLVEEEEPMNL

Turning to `C[C@@H]1CN(C(=O)Nc2ccc(-c3nc(N4CCOCC4)c4cnn(CCCCCCC(=O)NO)c4n3)cc2)CCO1`, the IC50 (commonly the concentration that inhibits the measured activity by half) was 0.58 nM in [1], 1.2 nM in [2], greater than 1000 nM in data set [3] and 9.01 nM in [4]. Besides, the inhibition – broadly, the change of the read-out against control, counted positive when it falls – in data set [5] was 57.3%. Moreover, the Activity in [6] is recorded as 13.99%; in data set [7], 11.11%; in [8], 57.95%; in [9] it was 14.8%; in [13], 68.3%; in data set [15], 1.05%. Besides, the Activity is given as 23% in [17]; 2.08% in data set [18]; 40.5% in data set [19]; 32.2% in [20]; “Non-Toxic” in data set [23]. In addition, the viability at 0.01 µM in [10] turned out to be 75.2%; in [14] it was 95.1%. Besides, the viability at 0.08 µM in [11] came out at 4.09%. In addition, the viability at 0.16 µM in data set [12] turned out to be 2.29%. Also, in data set [16], the viability at 0.02 µM stood at 92.6%. Further, the viability at 0.32 µM in data set [21] worked out at 3.68%. In addition, the inhibition in vivo at 10 mg/kg in [22] was 48.1%.

Values taken from ChEMBL document CHEMBL4411315, “Discovery of Novel Dual Histone Deacetylase and Mammalian Target of Rapamycin Target Inhibitors as a Promising Strategy for Cancer Therapy” (J Med Chem, 2019).
